Data: ChEMBL document CHEMBL1268835, “Property based optimization of δ-lactam HDAC inhibitors for metabolic stability” (Bioorg Med Chem Lett, 2010)

What was measured:
[1] = Metabolic stability of the compound in ICR mouse liver microsome assessed as compound remaining at 1 uM in presence of buffer; assay type: ADME; settings: liver microsomes, read-out: Stability
Outline: (§1)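 Test compounds were incubated at 37 °C with ICR mouse liver microsomes, with NADPH, without NADPH, and in buffer alone. Read-out is % parent remaining. The screen used 1 mg protein/ml for 30 min. A separate run used female ICR microsomes at 0.5 mg protein/mL for 60 min with 1 µM compound.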

[2] = Metabolic stability of the compound in ICR mouse liver microsome assessed as compound remaining at 1 uM in presence of NADPH; assay type: ADME; settings: liver microsomes, read-out: Stability; outline: as §1
ACHN = test: Growth inhibition of human ACHN cells; assay type: functional
HCT-15 = test: Growth inhibition of human HCT15 cells; assay type: functional
NCI-H23 = test: Growth inhibition of human NCI-H23 cells; assay type: functional
[3] = Metabolic stability of the compound in ICR mouse liver microsome assessed as compound remaining at 1 uM; assay type: ADME; settings: liver microsomes, read-out: Stability; outline: as §1
PC-3 = test: Growth inhibition of human PC3 cells; assay type: functional, cell-based
NUGC-3 = test: Growth inhibition of human NUGC3 cells; assay type: functional
MDA-MB-231 = test: Growth inhibition of human MDA-MB-231 cells; assay type: functional, cell-based
[4] = Cmax in BALB/c mouse at 20 mg/kg, po; assay type: ADME, organism-based; parameters: dose 20 mg/kg, route oral; settings: in vivo
Outline: (§2)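 Balb/c mice were dosed intravenously or orally. Parameters come from noncompartmental analysis of mean plasma concentration–time profiles from three animals. Intravenous AUC was taken from 0 to infinity and oral AUC from 0 to 5 h. Oral bioavailability (F) is expressed as %.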

Mus musculus [5] = test: Clearance in BALB/c mouse at 10 mg/kg, iv; settings: in vivo
Mus musculus [6] = test: (§3) Volume of distribution at steady state in BALB/c mouse at 5 mg/kg, iv; assay type: ADME, organism-based; parameters: dose 5 mg/kg, route intravenous; settings: in vivo; outline: as §2
[7] = Tmax in BALB/c mouse at 20 mg/kg, po; assay type: ADME, organism-based; parameters: dose 20 mg/kg, route oral; settings: in vivo; outline: as §2
[8] = AUC (0 to infinity) in BALB/c mouse at 5 mg/kg, iv; assay type: ADME, organism-based; parameters: time infinity, dose 5 mg/kg, route intravenous; settings: plasma; outline: as §2
[9] = AUC (0 to 5 hrs) in BALB/c mouse at 20 mg/kg, po; assay type: ADME, organism-based; parameters: dose 20 mg/kg, route oral; settings: plasma; outline: as §2
[10] = Oral bioavailability in BALB/c mouse at 20 mg/kg; assay type: ADME, organism-based; settings: in vivo; outline: as §2
Mus musculus [11] = test: Half life in BALB/c mouse at 10 mg/kg, iv; settings: in vivo
[12] = Apparent permeability across human Caco-2 cells; assay type: ADME, cell-based
[13] = Half life in BALB/c mouse at 20 mg/kg, po; assay type: ADME, organism-based; parameters: dose 20 mg/kg, route oral; settings: in vivo; outline: as §2
[14] = Clearance in BALB/c mouse at 5 mg/kg, iv; assay type: ADME, organism-based; parameters: dose 5 mg/kg, route intravenous; settings: in vivo; outline: as §2
[15] = Half life in BALB/c mouse at 5 mg/kg, iv; assay type: ADME, organism-based; parameters: dose 5 mg/kg, route intravenous; settings: in vivo; outline: as §2
[16] = as §3; assay type: ADME, organism-based; parameters: dose 5 mg/kg, route intravenous; settings: BALB/c, in vivo, read-out: Vdss; outline: as §2

Structure (SMILES)	remaining at 1 µM [2] [%]	GI50 (ACHN) [nM]	GI50 (HCT-15) [nM]	GI50 (NCI-H23) [nM]	remaining at 1 µM [3] [%]	GI50 (PC-3) [nM]	GI50 (NUGC-3) [nM]	GI50 (MDA-MB-231) [nM]	also measured
O=C(CCC1=CCCN(CCc2ccccc2F)C1=O)NO	45.3	4470	3600	6090	52.7	7070	3780	3020	remaining at 1 µM [1]: 104%
Cc1cccc(CCN2CCC=C(CCC(=O)NO)C2=O)c1	–	–	4410	–	–	> 10000	–	4040	–
CN(C)CCCN1c2ccccc2Sc2ccc(Cl)cc21 [CHLORPROMAZINE]	1.2	–	–	–	86.8	–	–	–	–
O=C(CCC1=CCCN(CCc2ccc3ccccc3c2)C1=O)NO	–	380	310	430	–	390	360	270	–
O=C(CCC1=CCCN(CCc2ccc([N+](=O)[O-])cc2)C1=O)NO	–	> 10000	> 10000	> 10000	–	> 10000	> 10000	> 10000	–
O=C(CCC1=CCCN(Cc2cccc(Cl)c2)C1=O)NO	31.3	4480	6220	2960	40.3	4650	3920	3580	remaining at 1 µM [1]: 103%
O=C1CC2(CCCC2)CC(=O)N1CCCCN1CCN(c2ncccn2)CC1 [BUSPIRONE]	0.3	–	–	–	96.6	–	–	–	remaining at 1 µM [1]: 106%
O=C(CCC1=CCCN(CCCCc2ccc(Br)cc2)C1=O)NO	–	2390	3190	2730	–	4810	2010	3540	–
CC(C)(C)c1ccc(CN2CCC=C(CCC(=O)NO)C2=O)cc1	–	3000	2940	–	–	5190	–	2840	–
N#Cc1cccc(CN2CCC=C(CCC(=O)NO)C2=O)c1	–	–	> 10000	–	–	8480	–	4180	–
CC(C)(C)c1ccc(CCCN2CCC=C(CCC(=O)NO)C2=O)cc1	3.3	1720	1660	2000	8	1130	2810	> 10000	remaining at 1 µM [1]: 103%
Cc1ccc(CCCCN2CCC=C(CCC(=O)NO)C2=O)cc1	4	2490	2940	2790	5.7	2530	2130	3050	remaining at 1 µM [1]: 99.3%
O=C(CCC1=CCCN(CCc2ccccc2Cl)C1=O)NO	–	8710	4210	6500	–	7250	5930	3910	–
Cc1ccc(CCN2CCC=C(CCC(=O)NO)C2=O)cc1	–	4550	4000	5560	–	6340	3570	2840	–
COc1cccc(CCN2CCC=C(CCC(=O)NO)C2=O)c1	–	7600	3960	7060	–	4840	4260	3030	–
O=C(CCC1=CCCN(CCc2cccc(Br)c2)C1=O)NO	–	300	1250	1830	–	810	820	870	–
O=C(CCC1=CCCN(CCCc2ccc3ccccc3c2Br)C1=O)NO	–	460	530	490	–	300	790	560	–
O=C(CCC1=CCCN(CCc2ccc(C(F)(F)F)cc2)C1=O)NO	–	–	1700	–	–	4820	–	1810	–
N#Cc1ccc(CN2CCC=C(CCC(=O)NO)C2=O)cc1	–	–	> 10000	–	–	> 10000	–	8170	–
O=C(CCC1=CCCN(CCc2ccc(Br)cc2)C1=O)NO	29.6	–	870	–	56.6	3410	–	1870	remaining at 1 µM [1]: 104%
O=C(CCC1=CCCN(CCCCc2ccc(Cl)cc2)C1=O)NO	–	2460	3300	2880	–	4150	1790	2560	–
O=C(CCC1=CCCN(CCc2ccc(Cl)cc2)C1=O)NO	–	1280	1660	2120	–	1510	1060	920	–
O=C(CCC1=CCCN(Cc2ccc(Br)cc2F)C1=O)NO	31.7	–	5370	–	55	5810	–	3120	Cmax [4]: 1390 ng/mL; CL (Mus musculus [5]): 65 mL/min/kg; remaining at 1 µM [1]: 102%; Vdss (Mus musculus [6]): 0.8 L/kg; Tmax [7]: 15 min; AUC(0-inf) [8]: 2590 ng·h/mL; AUC(0-t) at 4 h [9]: 732 ng·h/mL; bioavailability [10]: 14.1%; t1/2 (Mus musculus [11]): 372 min
O=C(CCC1=CCCN(CCCCc2ccc(F)cc2)C1=O)NO	–	9530	> 10000	> 10000	–	> 10000	9020	> 10000	–
CNC(=C[N+](=O)[O-])NCCSCc1ccc(CN(C)C)o1 [RANITIDINE]	–	–	–	–	–	–	–	–	Papp [12]: 1.5 ×10⁻⁶ cm/s
CC(C)(C)c1ccc(CCN2CCC=C(CCC(=O)NO)C2=O)cc1	–	2270	520	990	–	500	1100	1130	–
O=C(CCC1=CCCN(CCCCc2ccccc2)C1=O)NO	8.7	1890	5400	5990	8.5	3250	3190	2030	Cmax [4]: 197 ng/mL; half-life [13]: 9 min; remaining at 1 µM [1]: 97.3%; clearance [14]: 49.8 mL/min/kg; half-life [15]: 77.4 min; Vd [16]: 0.27 L/kg; Tmax [7]: 15 min; Papp [12]: 23.9 ×10⁻⁶ cm/s; AUC(0-inf) [8]: 1670 ng·h/mL; AUC(0-t) at 4 h [9]: 64.4 ng·h/mL; bioavailability [10]: 1%
COCCc1ccc(OCC(O)CNC(C)C)cc1 (stereo unspecified) [METOPROLOL]	–	–	–	–	–	–	–	–	Papp [12]: 29.6 ×10⁻⁶ cm/s
O=C(CCC1=CCCN(CCc2cccc(C(F)(F)F)c2)C1=O)NO	–	2640	2350	3970	–	2470	1700	1900	–
